Active and inactive are the calls of the source. The calls are words filed in the database; no cut-off is given here.
Experiments:
[1] = molecular target: Speckle-type POZ protein (Homo sapiens) (UniProt O43791); test: Inhibition of SPOP signalling in human OS-RC2 cells assessed as accumulation of DUSP7 incubated for 12 hrs by Western blot analysis; assay type: cell-based
Outline: (§1)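 Cells exposed 12 hr to inhibitor at graded concentrations, RIPA lysates normalized by BCA. 12% SDS-PAGE, nitrocellulose transfer, milk block, primary antibody at 4 °C overnight, HRP secondary, ECL. GAPDH loading control.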

[2] = molecular target: Speckle-type POZ protein (Homo sapiens) (UniProt O43791); test: Binding affinity to recombinant N-terminal GST/His-tagged SPOP (unknown origin) MATH binding domain expressed in Escherichia coli BL21 (DE3) assessed as change in melting temperature at 1 fold compound by SYPRO Orange dye based differential scanning fluorimetry (reference value: -1.7 degreeC)
A498 = test: Antiproliferative activity against human A498 cells assessed as reduction in cell viability at 30 uM incubated for 72 hrs by MTT assay relative to control; assay type: functional; conditions: A498, 72 h
Outline: (§2)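 MTT read-out. Cells seeded at 1,000-2,200/well, grown 12 hr at 37 °C, then compound added for 72 hr. MTT for 4 hr, formazan dissolved in DMSO, absorbance at 490 nm. Untreated-cell OD taken as 100% proliferation; inhibition reported at 30 μM.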

OS-RC-2 [3] = test: Antiproliferative activity against human OS-RC2 cells assessed as reduction in cell viability at 30 uM incubated for 72 hrs by MTT assay relative to control; assay type: functional; conditions: OS-RC-2, 72 h; outline: as §2
[4] = Solubility of compound in cell culture medium in presence of 0.2 % DMSO; assay type: physicochemical
Outline: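 Solubility determined in cell culture medium containing 0.2% DMSO.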

OS-RC-2 [5] = test: Inhibition of colony formation in human OS-RC2 cells at 1 to 5 uM incubated for 12 days by crystal violet dye based assay; assay type: functional, cell-based
Outline: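 Cells seeded at 1,000/well, grown 12 days at 37 °C, 5% CO2, medium renewed every 3 days. Fixed with 10% acetic acid/10% methanol for 15 min, stained with 1% crystal violet for 10 min.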

[6] = Selectivity index, ratio of IC50 for human H1299 to IC50 for human A498 cells
[7] = Selectivity index, ratio of IC50 for human U251 to IC50 for human A498 cells
[8] = molecular target: Speckle-type POZ protein (Homo sapiens) (UniProt O43791); test: Binding affinity to recombinant N-terminal GST/His-tagged MATH binding domain SPOP (unknown origin) expressed in Escherichia coli BL21 (DE3) assessed as change in melting temperature at 20 fold compound incubated for 15 mins by nano differential scanning fluorimetry (reference value: -3.8 degreeC)
[9] = molecular target: Speckle-type POZ protein (Homo sapiens) (UniProt O43791); test: Binding affinity to recombinant N-terminal GST/His-tagged SPOP (unknown origin) (23 to 337 residues) expressed in Escherichia coli BL21 (DE3) assessed as change in melting temperature at 1 fold compound incubated for 15 mins by nano differential scanning fluorimetry (reference value: -1.9 degreeC)
[10] = molecular target: Speckle-type POZ protein (Homo sapiens) (UniProt O43791); test: Binding affinity to recombinant N-terminal GST/His-tagged SPOP (unknown origin) MATH binding domain expressed in Escherichia coli BL21 (DE3) assessed as change in melting temperature at 5 fold compound by SYPRO Orange dye based differential scanning fluorimetry (reference value: -1.7 degreeC)
[11] = molecular target: Speckle-type POZ protein/PTEN (Homo sapiens) (UniProt P60484+O43791); test: Inhibition of SPOP/PTEN interaction in human A498 cells assessed as increase in SPOP level at 1 to 50 uM incubated for 20 mins by DARTS based Western blot analysis; assay type: cell-based
Outline: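 DARTS. Lysates of 1×10⁶ cells in TNC buffer, 120 μg per tube, incubated with compound at 0, 1, 5, 10 or 50 μM for 20 min at rt. Pronase digestion 10 min at rt (1:1000 for A498, 1:2000 for OS-RC-2), stopped with protease inhibitors, then SPOP western blot. Triplicate experiments.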

[12] = molecular target: Speckle-type POZ protein (Homo sapiens) (UniProt O43791); test: Inhibition of SPOP signalling in human OS-RC2 cells assessed as accumulation of PTEN incubated for 12 hrs by Western blot analysis; assay type: cell-based
Outline: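 Cells treated with SPOP inhibitor at different concentrations for 12 hr, lysed in RIPA, protein by BCA. Samples run on 12% SDS-PAGE, blotted to nitrocellulose, primary antibody overnight at 4 °C, HRP secondary, ECL detection. GAPDH loading control. Triplicate experiments.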

[13] = molecular target: Speckle-type POZ protein (Homo sapiens) (UniProt O43791); test: Inhibition of SPOP signalling in human A498 cells assessed as effect on total ERK level at 0.5 to 10 uM incubated for 12 hrs by Western blot analysis; assay type: cell-based; outline: as §1
[14] = molecular target: Speckle-type POZ protein (Homo sapiens) (UniProt O43791); test: Inhibition of SPOP signalling in human OS-RC2 cells assessed as effect of PTEN mRNA expression at 1 to 10 uM incubated for 12 hrs by qRT-PCR analysis; assay type: cell-based

Speckle-type POZ protein (Homo sapiens), sequence (O43791 whole entry, the tested form may be a part): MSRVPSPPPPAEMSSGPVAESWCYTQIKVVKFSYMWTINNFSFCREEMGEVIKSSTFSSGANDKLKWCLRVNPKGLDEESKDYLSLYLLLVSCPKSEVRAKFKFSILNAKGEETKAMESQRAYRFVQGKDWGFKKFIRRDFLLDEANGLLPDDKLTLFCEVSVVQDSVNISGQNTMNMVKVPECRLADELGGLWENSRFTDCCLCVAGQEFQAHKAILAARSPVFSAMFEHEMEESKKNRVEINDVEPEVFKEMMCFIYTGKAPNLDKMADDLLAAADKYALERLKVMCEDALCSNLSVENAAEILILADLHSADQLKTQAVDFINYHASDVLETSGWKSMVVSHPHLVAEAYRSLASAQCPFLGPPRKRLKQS
Speckle-type POZ protein/PTEN (Homo sapiens), sequence (O43791 whole entry, looked up): as the sequence (O43791 whole entry, the tested form may be a part) above
Speckle-type POZ protein/PTEN (Homo sapiens), sequence (P60484 whole entry, looked up): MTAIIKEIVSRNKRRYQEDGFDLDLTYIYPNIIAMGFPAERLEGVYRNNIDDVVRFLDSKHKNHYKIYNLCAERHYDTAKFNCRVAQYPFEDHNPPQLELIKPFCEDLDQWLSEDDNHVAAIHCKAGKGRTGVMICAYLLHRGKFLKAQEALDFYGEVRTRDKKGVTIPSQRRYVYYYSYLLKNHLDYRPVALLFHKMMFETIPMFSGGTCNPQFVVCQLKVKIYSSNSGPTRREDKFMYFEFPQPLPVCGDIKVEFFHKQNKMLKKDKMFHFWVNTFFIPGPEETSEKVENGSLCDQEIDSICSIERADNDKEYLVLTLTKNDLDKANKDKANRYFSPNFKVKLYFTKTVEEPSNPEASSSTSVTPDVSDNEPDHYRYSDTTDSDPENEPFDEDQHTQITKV

inhibition [1]: Dose-dependent effect
ΔTm [2]: 2.7 °C
solubility [4]: > 90 µM
ΔTm [8]: 3.5 °C
ΔTm [9]: 2.1 °C
ΔTm [10]: 3.7 °C
inhibition [11]: Active
inhibition [12]: Dose-dependent effect
inhibition [13]: inactive
inhibition [14]: inactive
Structure (SMILES): Cc1cccn2c(=O)c3cc(C(=O)NCCN4CCN(C)CC4)c(=N)n(CCc4cccs4)c3nc12
inhibition at 30 µM (A498): 85%
inhibition at 30 µM (OS-RC-2 [3]): 90%
inhibition (OS-RC-2 [5]): Active
Ratio IC50 [6]: >5
Ratio IC50 [7]: >5
